Experiments:
Settings in all cases: stereoisomer not certain
[1] = molecular target: T1, OR52I1 (Homo sapiens) (UniProt Q8NGK6)
T1 sequence (whole entry): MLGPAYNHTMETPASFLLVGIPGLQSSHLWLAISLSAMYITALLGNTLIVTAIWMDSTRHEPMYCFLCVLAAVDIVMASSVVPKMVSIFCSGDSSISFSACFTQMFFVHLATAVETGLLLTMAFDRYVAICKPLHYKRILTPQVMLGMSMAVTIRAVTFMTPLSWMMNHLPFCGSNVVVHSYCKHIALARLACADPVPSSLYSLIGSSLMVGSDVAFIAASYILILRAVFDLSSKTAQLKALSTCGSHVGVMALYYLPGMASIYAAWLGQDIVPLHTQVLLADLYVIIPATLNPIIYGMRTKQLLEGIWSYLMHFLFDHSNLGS
How it was run: (§1)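 Assay methods differ from source to source, frequently being transient luciferase assays in mammalian cell lines. For each receptor–molecule pair, the label responsive (active) applies when the original authors judged the measured signal statistically different from baseline, and non-responsive (inactive) applies otherwise.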

[2] = molecular target: T2, OR52I2 (Homo sapiens) (UniProt Q8NH67)
T2 sequence (whole entry): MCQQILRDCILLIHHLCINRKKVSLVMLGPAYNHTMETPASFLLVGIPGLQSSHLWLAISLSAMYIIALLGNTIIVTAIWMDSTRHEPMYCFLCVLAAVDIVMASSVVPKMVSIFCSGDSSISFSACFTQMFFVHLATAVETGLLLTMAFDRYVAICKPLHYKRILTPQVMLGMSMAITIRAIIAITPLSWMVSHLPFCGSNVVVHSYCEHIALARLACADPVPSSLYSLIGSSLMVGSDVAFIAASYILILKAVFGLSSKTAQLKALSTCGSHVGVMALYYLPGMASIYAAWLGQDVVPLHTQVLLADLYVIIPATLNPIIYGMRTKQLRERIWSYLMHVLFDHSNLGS
How it was run: as §1

[3] = molecular target: OR52J3 (Homo sapiens) (UniProt Q8NH60)
How it was run: as §1

[4] = molecular target: T3, OR52K1 (Homo sapiens) (UniProt Q8NGK4)
T3 sequence (whole entry): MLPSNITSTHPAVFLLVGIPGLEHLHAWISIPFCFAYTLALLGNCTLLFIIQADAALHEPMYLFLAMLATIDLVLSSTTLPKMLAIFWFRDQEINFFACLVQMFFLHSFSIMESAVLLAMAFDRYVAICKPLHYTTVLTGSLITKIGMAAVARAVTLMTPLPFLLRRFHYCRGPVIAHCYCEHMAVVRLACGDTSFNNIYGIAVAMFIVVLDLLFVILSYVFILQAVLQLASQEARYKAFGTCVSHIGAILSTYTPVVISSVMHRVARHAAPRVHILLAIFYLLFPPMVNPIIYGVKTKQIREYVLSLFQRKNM
How it was run: as §1

[5] = molecular target: T4, OR52K2 (Homo sapiens) (UniProt Q8NGK3)
T4 sequence (whole entry): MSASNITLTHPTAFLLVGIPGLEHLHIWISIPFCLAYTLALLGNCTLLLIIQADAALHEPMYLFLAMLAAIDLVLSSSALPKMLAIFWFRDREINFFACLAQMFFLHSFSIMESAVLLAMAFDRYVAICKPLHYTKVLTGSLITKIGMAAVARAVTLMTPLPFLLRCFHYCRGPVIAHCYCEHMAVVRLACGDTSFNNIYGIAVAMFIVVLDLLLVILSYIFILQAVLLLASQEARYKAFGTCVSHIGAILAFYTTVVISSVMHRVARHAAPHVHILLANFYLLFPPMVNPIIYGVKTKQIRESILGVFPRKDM
How it was run: as §1

[6] = molecular target: T5, OR52L1 (Homo sapiens) (UniProt Q8NGH7)
T5 sequence (whole entry): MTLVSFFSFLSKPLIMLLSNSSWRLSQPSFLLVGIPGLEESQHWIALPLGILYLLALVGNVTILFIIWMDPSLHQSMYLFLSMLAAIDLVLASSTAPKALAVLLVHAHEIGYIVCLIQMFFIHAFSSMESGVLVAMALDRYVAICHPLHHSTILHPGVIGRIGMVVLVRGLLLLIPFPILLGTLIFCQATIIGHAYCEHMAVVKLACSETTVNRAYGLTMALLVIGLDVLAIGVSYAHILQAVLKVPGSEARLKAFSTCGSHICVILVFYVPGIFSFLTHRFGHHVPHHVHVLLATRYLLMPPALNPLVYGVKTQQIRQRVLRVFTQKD
How it was run: as §1

[7] = molecular target: T6, OR52M1 (Homo sapiens) (UniProt Q8NGK5)
T6 sequence (whole entry): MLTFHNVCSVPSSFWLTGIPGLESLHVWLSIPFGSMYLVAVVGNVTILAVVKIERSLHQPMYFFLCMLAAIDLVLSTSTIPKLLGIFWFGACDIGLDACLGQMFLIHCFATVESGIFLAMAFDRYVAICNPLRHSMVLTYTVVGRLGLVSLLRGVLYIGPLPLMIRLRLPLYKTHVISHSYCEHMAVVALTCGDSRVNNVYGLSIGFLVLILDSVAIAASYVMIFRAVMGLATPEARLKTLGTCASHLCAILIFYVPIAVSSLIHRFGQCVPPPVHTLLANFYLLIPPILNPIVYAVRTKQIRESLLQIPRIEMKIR
How it was run: as §1

[8] = molecular target: T7, OR52N1 (Homo sapiens) (UniProt Q8NH53)
T7 sequence (whole entry): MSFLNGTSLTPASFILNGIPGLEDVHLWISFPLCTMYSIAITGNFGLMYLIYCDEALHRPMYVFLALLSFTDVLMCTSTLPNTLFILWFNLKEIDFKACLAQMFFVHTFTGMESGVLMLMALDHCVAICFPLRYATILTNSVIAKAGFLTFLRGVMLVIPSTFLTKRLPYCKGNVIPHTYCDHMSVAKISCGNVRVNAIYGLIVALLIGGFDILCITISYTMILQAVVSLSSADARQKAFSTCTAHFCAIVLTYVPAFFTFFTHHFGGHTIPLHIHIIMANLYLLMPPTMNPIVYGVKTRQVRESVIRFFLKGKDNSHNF
How it was run: as §1

[9] = molecular target: T8, OR52N2 (Homo sapiens) (UniProt Q8NGI0)
T8 sequence (whole entry): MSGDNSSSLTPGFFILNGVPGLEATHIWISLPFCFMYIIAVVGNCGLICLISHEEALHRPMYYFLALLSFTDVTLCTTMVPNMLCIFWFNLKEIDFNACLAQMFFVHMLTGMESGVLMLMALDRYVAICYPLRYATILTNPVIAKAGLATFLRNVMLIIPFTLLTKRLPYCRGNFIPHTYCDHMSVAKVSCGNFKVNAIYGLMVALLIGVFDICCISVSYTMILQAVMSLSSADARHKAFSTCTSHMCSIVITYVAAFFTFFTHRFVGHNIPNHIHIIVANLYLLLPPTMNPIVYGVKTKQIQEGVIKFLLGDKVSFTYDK
How it was run: as §1

[10] = molecular target: T9, OR52N4 (Homo sapiens) (UniProt Q8NGI2)
T9 sequence (whole entry): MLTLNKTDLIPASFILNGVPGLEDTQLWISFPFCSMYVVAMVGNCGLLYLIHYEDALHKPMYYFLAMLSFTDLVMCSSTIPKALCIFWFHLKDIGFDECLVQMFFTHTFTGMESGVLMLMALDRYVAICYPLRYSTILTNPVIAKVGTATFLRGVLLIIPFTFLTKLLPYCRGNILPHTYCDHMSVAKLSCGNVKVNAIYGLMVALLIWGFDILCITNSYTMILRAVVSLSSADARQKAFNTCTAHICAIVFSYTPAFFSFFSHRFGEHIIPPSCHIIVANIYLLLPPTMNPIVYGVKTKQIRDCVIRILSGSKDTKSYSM
How it was run: as §1

[11] = molecular target: T10, OR52N5 (Homo sapiens) (UniProt Q8NH56)
T10 sequence (whole entry): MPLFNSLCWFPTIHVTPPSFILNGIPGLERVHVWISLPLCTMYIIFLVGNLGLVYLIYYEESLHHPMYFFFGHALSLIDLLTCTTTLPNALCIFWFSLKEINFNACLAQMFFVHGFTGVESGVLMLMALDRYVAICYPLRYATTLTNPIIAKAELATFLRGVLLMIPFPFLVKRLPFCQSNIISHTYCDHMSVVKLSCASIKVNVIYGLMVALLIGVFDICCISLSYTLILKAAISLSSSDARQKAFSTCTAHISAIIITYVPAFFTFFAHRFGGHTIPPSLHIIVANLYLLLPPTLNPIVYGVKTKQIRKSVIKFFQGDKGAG
How it was run: as §1

[12] = molecular target: T11, OR52R1 (Homo sapiens) (UniProt Q8NGF1)
T11 sequence (whole entry): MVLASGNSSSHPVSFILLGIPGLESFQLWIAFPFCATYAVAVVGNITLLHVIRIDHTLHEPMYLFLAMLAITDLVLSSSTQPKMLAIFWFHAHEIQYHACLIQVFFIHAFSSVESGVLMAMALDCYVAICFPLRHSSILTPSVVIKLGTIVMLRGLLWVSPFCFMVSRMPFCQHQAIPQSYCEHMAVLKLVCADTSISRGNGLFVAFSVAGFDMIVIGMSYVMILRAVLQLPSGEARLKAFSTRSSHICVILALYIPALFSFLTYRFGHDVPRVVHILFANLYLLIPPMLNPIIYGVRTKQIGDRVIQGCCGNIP
How it was run: as §1

[13] = molecular target: T12, OR52W1 (Homo sapiens) (UniProt Q6IF63)
T12 sequence (whole entry): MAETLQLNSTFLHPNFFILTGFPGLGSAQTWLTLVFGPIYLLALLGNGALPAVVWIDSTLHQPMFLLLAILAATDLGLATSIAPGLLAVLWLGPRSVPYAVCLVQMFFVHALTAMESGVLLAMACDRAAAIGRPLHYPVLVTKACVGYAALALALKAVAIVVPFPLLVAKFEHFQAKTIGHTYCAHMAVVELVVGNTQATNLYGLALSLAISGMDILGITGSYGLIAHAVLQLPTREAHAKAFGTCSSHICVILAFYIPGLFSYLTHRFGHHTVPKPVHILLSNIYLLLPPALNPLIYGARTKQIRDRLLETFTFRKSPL
How it was run: as §1

[14] = molecular target: T13, OR56A1 (Homo sapiens) (UniProt Q8NGH5)
T13 sequence (whole entry): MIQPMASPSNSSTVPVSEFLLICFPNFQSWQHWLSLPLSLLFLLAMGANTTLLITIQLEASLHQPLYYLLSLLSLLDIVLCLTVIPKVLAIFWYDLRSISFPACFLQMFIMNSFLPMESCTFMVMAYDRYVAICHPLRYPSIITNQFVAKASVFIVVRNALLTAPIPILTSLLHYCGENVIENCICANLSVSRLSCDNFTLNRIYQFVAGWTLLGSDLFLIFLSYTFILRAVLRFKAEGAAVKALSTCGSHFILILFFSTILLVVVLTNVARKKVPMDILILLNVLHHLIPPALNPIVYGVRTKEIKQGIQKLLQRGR
How it was run: as §1

[15] = molecular target: T14, OR56A3 (Homo sapiens) (UniProt Q8NH54)
T14 sequence (whole entry): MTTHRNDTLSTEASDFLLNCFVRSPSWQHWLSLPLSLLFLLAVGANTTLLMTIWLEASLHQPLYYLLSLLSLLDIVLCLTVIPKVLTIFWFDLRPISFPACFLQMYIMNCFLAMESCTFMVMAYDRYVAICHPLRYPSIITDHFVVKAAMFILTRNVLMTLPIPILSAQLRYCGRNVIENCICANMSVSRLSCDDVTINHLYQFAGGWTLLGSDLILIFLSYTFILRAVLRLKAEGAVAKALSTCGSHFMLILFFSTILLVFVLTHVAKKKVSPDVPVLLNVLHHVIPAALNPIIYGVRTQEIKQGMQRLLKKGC
How it was run: as §1

[16] = molecular target: T15, OR56A5 (Homo sapiens) (UniProt P0C7T3)
T15 sequence (whole entry): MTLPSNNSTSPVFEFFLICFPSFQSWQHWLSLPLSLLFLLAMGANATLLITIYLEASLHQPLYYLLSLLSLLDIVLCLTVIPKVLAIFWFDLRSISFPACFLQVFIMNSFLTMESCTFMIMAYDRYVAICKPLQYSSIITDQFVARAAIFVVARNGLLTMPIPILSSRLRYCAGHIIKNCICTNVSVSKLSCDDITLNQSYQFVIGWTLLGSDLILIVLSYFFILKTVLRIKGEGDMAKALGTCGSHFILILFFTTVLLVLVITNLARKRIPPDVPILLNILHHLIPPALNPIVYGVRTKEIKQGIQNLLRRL
How it was run: as §1

[17] = molecular target: T16, OR56B1 (Homo sapiens) (UniProt Q8NGI3)
T16 sequence (whole entry): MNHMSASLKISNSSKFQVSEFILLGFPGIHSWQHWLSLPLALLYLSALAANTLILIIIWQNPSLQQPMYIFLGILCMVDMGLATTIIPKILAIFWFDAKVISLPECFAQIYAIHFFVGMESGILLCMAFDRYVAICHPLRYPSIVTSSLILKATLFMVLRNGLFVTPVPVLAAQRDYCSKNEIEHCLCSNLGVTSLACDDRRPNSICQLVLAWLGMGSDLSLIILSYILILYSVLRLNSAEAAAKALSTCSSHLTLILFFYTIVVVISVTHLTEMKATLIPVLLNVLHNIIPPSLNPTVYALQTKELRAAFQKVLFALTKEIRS
How it was run: as §1

Measured: odorant receptor agonist call

Sequence of OR52J3 (Homo sapiens) (Q8NH60 whole entry): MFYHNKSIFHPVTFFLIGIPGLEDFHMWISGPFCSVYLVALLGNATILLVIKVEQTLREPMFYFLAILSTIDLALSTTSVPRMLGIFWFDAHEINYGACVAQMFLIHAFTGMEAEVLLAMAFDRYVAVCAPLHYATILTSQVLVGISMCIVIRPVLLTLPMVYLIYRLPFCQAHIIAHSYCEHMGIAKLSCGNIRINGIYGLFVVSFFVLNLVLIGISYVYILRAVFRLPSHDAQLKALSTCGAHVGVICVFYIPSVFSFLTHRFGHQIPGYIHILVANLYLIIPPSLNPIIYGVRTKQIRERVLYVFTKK

CCC1OC(C)=C(O)C1=O (configuration not stated)
inactive: all assays above

Reference: the M2OR odorant receptor database
